The source made the active and inactive calls. The rule behind the calls is not given here.
Experiments:
[1] = molecular target: T1, Acetylcholinesterase (Electrophorus electricus, UniProt O42275); test: Inhibition of electric eel AChE by Ellman's method
[2] = molecular target: Cholinesterase (Equus caballus, UniProt P81908); test: Inhibition of equine serum BuChE by Ellman's method
Procedure, shortened: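 Ellman's method with equine serum BuChE, run as for AChE; triplicate experiments; IC50 (50% inhibitory concentration) as mean ± SD of three independent experiments.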

[3] = molecular target: Amyloid-beta precursor protein (Homo sapiens) (UniProt P05067); test: Inhibition of copper-induced amyloid beta (1 to 42) (unknown origin) aggregation at 50 uM by thioflavin T based fluorescence assay relative to control
Chain of Amyloid-beta precursor protein (Homo sapiens) (P05067 whole entry): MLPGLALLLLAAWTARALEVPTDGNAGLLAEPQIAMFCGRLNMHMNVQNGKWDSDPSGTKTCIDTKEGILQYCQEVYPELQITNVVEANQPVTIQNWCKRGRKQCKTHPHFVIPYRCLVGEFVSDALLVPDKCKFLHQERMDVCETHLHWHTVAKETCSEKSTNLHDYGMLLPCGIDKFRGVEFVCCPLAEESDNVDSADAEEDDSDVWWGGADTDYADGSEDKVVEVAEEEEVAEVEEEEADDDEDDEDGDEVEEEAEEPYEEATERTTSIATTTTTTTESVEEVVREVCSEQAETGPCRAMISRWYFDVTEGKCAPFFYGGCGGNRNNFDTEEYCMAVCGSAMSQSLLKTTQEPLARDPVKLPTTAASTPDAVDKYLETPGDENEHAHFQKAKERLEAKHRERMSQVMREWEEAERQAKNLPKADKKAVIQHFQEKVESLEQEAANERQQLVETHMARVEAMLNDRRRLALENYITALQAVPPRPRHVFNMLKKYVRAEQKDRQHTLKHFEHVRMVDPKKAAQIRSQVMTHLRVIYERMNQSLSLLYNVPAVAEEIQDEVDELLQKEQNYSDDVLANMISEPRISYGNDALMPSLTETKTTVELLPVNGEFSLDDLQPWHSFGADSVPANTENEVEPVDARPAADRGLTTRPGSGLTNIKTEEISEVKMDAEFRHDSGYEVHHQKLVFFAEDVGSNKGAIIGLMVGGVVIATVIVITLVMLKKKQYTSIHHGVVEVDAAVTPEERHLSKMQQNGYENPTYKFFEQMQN
Procedure, shortened: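 Thioflavin T fluorescence assay of copper-mediated Aβ1-42 aggregation; test sample at 50 μM; curcumin as reference anti-amyloidogenic agent; percentage inhibition of aggregation estimated.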

[4] = test system: SH-SY5Y; test: Cytotoxicity against human SH-SY5Y cells at 0.001 to 100 uM after 24 hrs by MTT assay
[5] = molecular target: T1, Acetylcholinesterase; test: Mixed type inhibition of electric eel AChE assessed as inhibition constant using varying levels of acetylthiocholine as substrate by reciprocal Lineweaver-Burk plot analysis
Procedure, shortened: (§1)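 Kinetics with electric eel AChE (Ellman's method): no inhibitor plus three inhibitor concentrations, substrate varied over […] (so in the source); double-reciprocal Lineweaver-Burk plots overlaid; slope/intercept changes and intersection quadrant used to assign inhibition type; Ki calculated from the plots.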

[6] = molecular target: Acetylcholinesterase (Electrophorus electricus) (UniProt O42275); test: Mixed type inhibition of electric eel AChE assessed as decrease in Vmax by reciprocal Lineweaver-Burk plot analysis; procedure, shortened: as §1
Chain of Acetylcholinesterase (Electrophorus electricus) (O42275 24-633 limits assumed): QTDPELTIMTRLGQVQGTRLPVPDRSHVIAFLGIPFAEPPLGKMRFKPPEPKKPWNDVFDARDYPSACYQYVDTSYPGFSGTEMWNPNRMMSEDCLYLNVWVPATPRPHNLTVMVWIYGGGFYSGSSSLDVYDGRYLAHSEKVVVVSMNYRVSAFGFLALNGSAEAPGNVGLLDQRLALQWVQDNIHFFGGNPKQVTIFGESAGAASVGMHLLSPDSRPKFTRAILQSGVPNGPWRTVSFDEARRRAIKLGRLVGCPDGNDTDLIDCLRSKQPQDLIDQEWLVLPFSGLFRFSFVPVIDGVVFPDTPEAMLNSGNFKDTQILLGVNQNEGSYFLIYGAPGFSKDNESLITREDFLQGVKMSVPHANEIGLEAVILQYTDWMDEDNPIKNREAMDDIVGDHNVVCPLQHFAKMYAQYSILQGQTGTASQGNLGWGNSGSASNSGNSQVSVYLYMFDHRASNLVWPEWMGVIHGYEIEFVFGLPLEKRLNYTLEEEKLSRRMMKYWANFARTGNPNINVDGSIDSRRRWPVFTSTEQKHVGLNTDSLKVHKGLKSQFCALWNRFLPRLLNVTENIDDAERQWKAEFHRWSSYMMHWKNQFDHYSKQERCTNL

[7] = molecular target: Acetylcholinesterase (Electrophorus electricus) (UniProt O42275); test: Mixed type inhibition of electric eel AChE assessed as increase in Km by reciprocal Lineweaver-Burk plot analysis; procedure, shortened: as §1
[8] = molecular target: Cholinesterase (Equus caballus) (UniProt P81908); test: Inhibition of equine serum BuChE at 50 to 100 uM by Ellman's method; settings: dose microM 50-100
Chain of Cholinesterase (Equus caballus) (P81908 whole entry): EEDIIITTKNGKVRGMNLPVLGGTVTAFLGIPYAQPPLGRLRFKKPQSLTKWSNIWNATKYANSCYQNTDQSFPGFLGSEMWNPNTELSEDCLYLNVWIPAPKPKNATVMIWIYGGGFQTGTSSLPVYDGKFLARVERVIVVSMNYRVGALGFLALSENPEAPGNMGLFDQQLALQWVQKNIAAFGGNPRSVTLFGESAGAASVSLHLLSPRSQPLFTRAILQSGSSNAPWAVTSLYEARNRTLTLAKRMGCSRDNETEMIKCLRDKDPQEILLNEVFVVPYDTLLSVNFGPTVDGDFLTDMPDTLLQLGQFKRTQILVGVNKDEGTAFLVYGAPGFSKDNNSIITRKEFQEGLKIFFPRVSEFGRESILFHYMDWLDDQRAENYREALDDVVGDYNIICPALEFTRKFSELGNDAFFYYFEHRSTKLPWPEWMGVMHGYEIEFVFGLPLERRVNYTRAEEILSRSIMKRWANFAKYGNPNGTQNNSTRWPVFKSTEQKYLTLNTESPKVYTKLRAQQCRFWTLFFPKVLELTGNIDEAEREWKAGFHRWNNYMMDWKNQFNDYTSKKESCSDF
Procedure, shortened: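 Equine serum BuChE by Ellman's method, with the test compound at two additional single concentrations, 50 and 100 μM; inhibition read at each.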

[9] = Metal chelating activity assessed as compound-Cu2+ complex formation by measuring blue shift in absorption intensity at 5 uM by UV spectra analysis
[10] = Metal chelating activity assessed as compound-Fe2+ complex formation by measuring blue shift in absorption intensity at 5 uM by UV spectra analysis
[11] = Metal chelating activity assessed as compound-Zn2+ complex formation by measuring blue shift in absorption intensity at 5 uM by UV spectra analysis
[12] = Metal chelating activity assessed as formation of Cu2+-compound complex stoichiometry ratio of 2:1 at 5 uM in presence of CuCl2 by UV spectra analysis
[13] = test system: DNA; test: Protection against Fenton reagent-induced Escherichia coli plasmid pBR322 DNA cleavage assessed as reduction in supercoiled circular DNA(1) form to open circular DNA(2) at 0.2 to 1 mM; format: nucleic-acid assay; settings: dose mM 0.2-1
[14] = test system: DNA; test: Protection against Fenton reagent-induced Escherichia coli plasmid pBR322 DNA cleavage assessed as reduction in supercoiled circular DNA(1) form to linear circular DNA(3) at 0.2 to 1 mM; format: nucleic-acid assay; settings: dose mM 0.2-1
[15] = Metal chelating activity assessed as compound-Mg2+ complex formation by measuring blue shift in absorption intensity at 5 uM by UV spectra analysis

Chain of Cholinesterase (P81908 whole entry): as above
T1 sequence (O42275 whole entry): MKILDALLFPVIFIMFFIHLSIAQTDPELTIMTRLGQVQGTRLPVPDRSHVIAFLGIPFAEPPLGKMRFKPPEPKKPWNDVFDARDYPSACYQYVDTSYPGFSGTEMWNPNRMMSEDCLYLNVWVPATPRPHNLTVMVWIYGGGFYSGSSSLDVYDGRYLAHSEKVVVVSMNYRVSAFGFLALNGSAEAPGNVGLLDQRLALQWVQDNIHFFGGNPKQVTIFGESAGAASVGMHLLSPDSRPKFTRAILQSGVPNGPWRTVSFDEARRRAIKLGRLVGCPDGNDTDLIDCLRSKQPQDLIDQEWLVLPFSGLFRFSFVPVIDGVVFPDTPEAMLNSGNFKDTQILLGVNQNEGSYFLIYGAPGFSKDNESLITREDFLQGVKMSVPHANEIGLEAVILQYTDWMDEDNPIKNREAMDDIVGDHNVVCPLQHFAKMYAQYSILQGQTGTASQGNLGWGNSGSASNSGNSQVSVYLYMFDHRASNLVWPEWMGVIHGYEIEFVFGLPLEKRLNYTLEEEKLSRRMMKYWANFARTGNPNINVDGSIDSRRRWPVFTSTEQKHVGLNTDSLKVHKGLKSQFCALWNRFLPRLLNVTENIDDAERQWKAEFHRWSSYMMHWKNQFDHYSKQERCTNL

Compound | IC50 [1] [µM] | IC50 [2] [µM] | inhibition [3] [%] | further results
O=c1ccc2ccc(OCCCCCCn3cc(Cn4nc5ccccc5n4)nn3)cc2o1 | ≥ 10 | ≥ 10 | < 10 | 
O=c1ccc2ccc(OCCn3cc(Cn4nc5ccccc5n4)nn3)cc2o1 | 1.18 | ≥ 10 | < 10 | 
O=c1ccc2ccc(OCCCCCn3cc(COn4nnc5ccccc54)nn3)cc2o1 | ≥ 10 | ≥ 10 | < 10 | 
O=c1ccc2ccc(OCCn3cc(COn4nnc5ccccc54)nn3)cc2o1 | 2.01 | ≥ 10 | 11.4 | 
O=c1ccc2ccc(OCCCCCn3cc(Cn4nc5ccccc5n4)nn3)cc2o1 | ≥ 10 | ≥ 10 | < 10 | 
O=c1cc(OCCn2cc(Cn3nnc4ccccc43)nn2)c2ccccc2o1 | 0.097 | ≥ 10 | 36.7 | 
O=c1cc(OCCCCn2cc(COn3nnc4ccccc43)nn2)c2ccccc2o1 | 3.23 | ≥ 10 | < 10 | 
O=c1ccc2ccc(OCCCCCCn3cc(Cn4nnc5ccccc54)nn3)cc2o1 | ≥ 10 | ≥ 10 | < 10 | 
O=c1cc(OCCCCn2cc(Cn3nnc4ccccc43)nn2)c2ccccc2o1 | 0.234 | ≥ 10 | 22.4 | 
O=c1cc(OCCCCCn2cc(COn3nnc4ccccc43)nn2)c2ccccc2o1 | ≥ 10 | ≥ 10 | < 10 | 
O=c1ccc2ccc(OCCCCn3cc(COn4nnc5ccccc54)nn3)cc2o1 | ≥ 10 | ≥ 10 | < 10 | 
O=c1cc(OCCCCCn2cc(Cn3nnc4ccccc43)nn2)c2ccccc2o1 | 1.14 | ≥ 10 | 11.4 | 
O=c1cc(OCCn2cc(Cn3nc4ccccc4n3)nn2)c2ccccc2o1 | 1.89 | ≥ 10 | < 10 | 
O=c1cc(OCCCCCCn2cc(COn3nnc4ccccc43)nn2)c2ccccc2o1 | ≥ 10 | ≥ 10 | < 10 | 
O=c1cc(OCCCn2cc(COn3nnc4ccccc43)nn2)c2ccccc2o1 | 1.32 | ≥ 10 | < 10 | 
O=c1cc(OCCCCn2cc(Cn3nc4ccccc4n3)nn2)c2ccccc2o1 | 2.09 | ≥ 10 | < 10 | 

Compound | IC50 [1] [µM] | IC50 [2] [µM] | inhibition [3] [%] | further results
O=c1ccc2ccc(OCCCCn3cc(Cn4nnc5ccccc54)nn3)cc2o1 | 4.33 | ≥ 10 | 11.4 | 
O=c1ccc2ccc(OCCCn3cc(Cn4nnc5ccccc54)nn3)cc2o1 | 2.92 | ≥ 10 | 15.9 | 
O=c1cc(OCCCCCn2cc(Cn3nc4ccccc4n3)nn2)c2ccccc2o1 | 4.81 | ≥ 10 | < 10 | 
O=c1ccc2ccc(OCCCCCn3cc(Cn4nnc5ccccc54)nn3)cc2o1 | 5.43 | ≥ 10 | < 10 | 
O=c1ccc2ccc(OCCn3cc(Cn4nnc5ccccc54)nn3)cc2o1 | 2.11 | ≥ 10 | 29.4 | 
O=c1cc(OCCCCCCn2cc(Cn3nnc4ccccc43)nn2)c2ccccc2o1 | 5.42 | ≥ 10 | < 10 | 
O=c1ccc2ccc(OCCCn3cc(Cn4nc5ccccc5n4)nn3)cc2o1 | 1.16 | ≥ 10 | < 10 | 
O=c1cc(OCCn2cc(COn3nnc4ccccc43)nn2)c2ccccc2o1 | 4.32 | ≥ 10 | 16.2 | 
O=c1ccc2ccc(OCCCCCCn3cc(COn4nnc5ccccc54)nn3)cc2o1 | ≥ 10 | ≥ 10 | < 10 | 
O=c1cc(OCCCn2cc(Cn3nc4ccccc4n3)nn2)c2ccccc2o1 | 1.67 | ≥ 10 | < 10 | 
COc1cc2c(cc1OC)C(=O)C(CC1CCN(Cc3ccccc3)CC1)C2 (stereo not drawn) [DONEPEZIL] |  |  |  | Activity [4]: Non-Toxic
O=c1cc(OCCCCCCn2cc(Cn3nc4ccccc4n3)nn2)c2ccccc2o1 | 6.23 | ≥ 10 | < 10 | 
O=c1cc(OCCCn2cc(Cn3nnc4ccccc43)nn2)c2ccccc2o1 | 0.059 | ≥ 10 | 34.3 | Ki [5]: 0.0417 nM; inhibition [6]: Active; inhibition [7]: Active; inhibition [8]: Active; Activity [9]: Active; Activity [10]: Active; Activity [11]: Active; Activity [12]: Active; Activity [13]: Active; Activity [14]: Active; Activity [4]: Non-Toxic; Activity [15]: inactive
O=c1ccc2ccc(OCCCn3cc(COn4nnc5ccccc54)nn3)cc2o1 | 1.98 | ≥ 10 | < 10 | 
O=c1ccc2ccc(OCCCCn3cc(Cn4nc5ccccc5n4)nn3)cc2o1 | 5.44 | ≥ 10 | < 10 | 

Reference: ChEMBL document CHEMBL4725340, “New coumarin-benzotriazole based hybrid molecules as inhibitors of acetylcholinesterase and amyloid aggregation” (Bioorg Med Chem Lett, 2020)
